Where a name gives a salt, the structure may show the parent alone.
What was measured:
[1] = tested on: MV4-11; assay: Antiproliferative activity against human MV4-11 cells after 72 hrs by MTT assay; format: functional, cell-based; details: MV4-11, 72 h
Outline: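 Leukemia cells cultured in RPMI 1640 at 37 °C, 5% CO2. Plated at 1 × 10⁴ cells/well 24 h ahead, then 72 h with compound at 0.001–10 µg/mL. MTT (stock 5 mg/mL) added, formazan dissolved with a DMF/SDS lysing mixture for 24 h, OD read at 570 nm. IC50 vs untreated control; triplicates, 3–5 repeats.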

[2] = tested on: A549; assay: Antiproliferative activity against human A549 cells after 72 hrs by SRB assay; format: functional, cell-based; details: A549, 72 h
Outline: (§1)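 Cells grown in RPMI 1640+OptiMEM (50:50) with 2 mM L-glutamine and 5% FBS at 37 °C, 5% CO2. Plated at 1 × 10⁴ cells/well 24 h before treatment, then exposed 72 h to 0.001–10 µg/mL compound (from 1 mg/mL stock in DMSO/medium). TCA-fixed, stained with 0.4% SRB in 1% acetic acid, dye extracted with 10 mM Tris, read at 540 nm. IC50 vs untreated control; triplicates, 3–5 experiments.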

[3] = tested on: HCT-116; assay: Antiproliferative activity against human HCT116 cells after 72 hrs by SRB assay; format: functional, cell-based; details: HCT-116, 72 h; outline: as §1
[4] = tested on: BALB/3T3; assay: Antiproliferative activity against mouse BALB/3T3 cells after 72 hrs by SRB assay; format: cell-based; details: BALB/3T3, 72 h
Outline: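 Mouse fibroblasts kept in Dulbecco's medium with 2 mM L-glutamine, 1.0 mM sodium pyruvate and 10% FBS at 37 °C, 5% CO2. Seeded at 1 × 10⁴ cells/well a day before dosing, then 72 h exposure to 0.001–10 µg/mL. SRB staining after TCA fixation, Tris extraction, OD 540 nm. IC50 relative to untreated cells; triplicate wells, 3–5 independent runs.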

[5] = tested on: BALB/3T3; assay: Selectivity ratio of IC50 for mouse BALB/3T3 cells to IC50 for human A549 cells
[6] = tested on: BALB/3T3; assay: Selectivity ratio of IC50 for mouse BALB/3T3 cells to IC50 for human HCT116 cells
[7] = tested on: Nucleic Acid; assay: Binding affinity to salmon fish sperm DNA assessed as hypochromic effect by UV-Vis absorption spectroscopic analysis at pH 7; format: nucleic-acid assay; details: Salmonidae
Outline: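 UV–vis absorption titration in pH 7.0 phosphate buffer with 2.5% DMSO at 20 °C, 1 cm quartz cuvette. Compound held at 50 µmol/L with DNA added from 0 to 1.0 µmol/L. Binding assessed from absorbance change using a 1/ΔA versus 1/[DNA] plot.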

[8] = tested on: A549; assay: Selectivity ratio of IC50 for human A549 cells to IC50 for human HCT116 cells; format: functional

| SMILES | IC50 [1] [nM] | IC50 [2] [nM] | IC50 [3] [nM] | K [7] [×10⁵ L/mol] | IC50 [4] [nM] | Ratio IC50 [5] | Ratio IC50 [6] | Ratio IC50 [8] |
| --- | --- | --- | --- | --- | --- | --- | --- | --- |
| Cn1c2nc3ccccc3c-2c(NCCCO)c2cc(Cl)ccc21 | 530 | – | – | – | – | – | – | – |
| Cn1c2nc3ccccc3c-2c(NCCCN)c2cc(Br)ccc21 | 12 | 543 | 274 | 2.93 | 869 | 3 | 3 | – |
| Cn1c2nc3ccccc3c-2c(NCCCN)c2ccccc21 | 66 | 205 | 302 | – | 884 | 3 | 3 | – |
| COc1ccc2c(c1)c(Cl)c1c3ccccc3nc-1n2C | 1210 | – | – | – | – | – | – | – |
| Cn1c2nc3ccccc3c-2c(NCCCCN)c2cc(F)ccc21 | 95 | 785 | 178 | – | 853 | – | 4 | 4 |
| COc1ccc2c(c1)c(NCCCN)c1c3ccccc3nc-1n2C | 102 | 407 | 155 | – | 978 | 3 | 3 | – |
| Cn1c2nc3ccccc3c-2c(N2CCOCC2)c2ccccc21 | 164 | 1510 | 1800 | – | 1610 | – | – | – |
| Cn1c2nc3ccccc3c-2c(NCCCO)c2cc(Br)ccc21 | 703 | 1590 | 989 | – | 1200 | – | – | – |
| Cn1c2ccccc2c2c(NCCCO)c3cc(Cl)ccc3nc21 | 6210 | – | – | – | – | – | – | – |
| COc1cccc2c1C(=O)c1c(O)c3c(c(O)c1C2=O)C[C@@](O)(C(=O)CO)C[C@@H]3O[C@H]1C[C@H](N)[C@H](O)[C@H](C)O1 [DOXORUBICIN HYDROCHLORIDE] | 6 | 329 | 390 | – | 1080 | – | – | – |
| Cn1c2nc3ccccc3c-2c(NCCCCN)c2cc(Cl)ccc21 | 680 | – | – | – | – | – | – | – |
| CN(C)CCNc1c2cc(Cl)ccc2nc2c1c1ccccc1n2C | 2830 | – | – | – | – | – | – | – |
| Cn1c2nc3ccccc3c-2c(NCCCO)c2ccccc21 | 170 | 973 | 714 | – | 635 | – | – | – |
| Cn1c2ccccc2c2c(NCCN)c3cc(Cl)ccc3nc21 | 456 | 8280 | 6990 | – | 10400 | – | – | – |
| CN(C)CCCNCc1c2c3ccccc3nc-2n(C)c2ccc(Cl)cc12 | 3460 | – | – | – | – | – | – | – |
| CN1CCCN(c2c3c4ccccc4nc-3n(C)c3ccccc23)CC1 | 7170 | – | – | – | – | – | – | – |
| CCN(CC)CCCC(C)Nc1c2cc(Cl)ccc2nc2c1c1ccccc1n2C (configuration not stated) | 5250 | – | – | – | – | – | – | – |
| Cn1c2nc3ccccc3c-2c(Cl)c2ccccc21 [11-CHLORONEOCRYPTOLEPINE] | 1310 | – | – | – | – | – | – | – |
| COc1ccc2c(c1)c(NCCCO)c1c3ccccc3nc-1n2C | 135 | 1010 | 278 | – | 807 | – | 4 | 4 |
| Cn1c2ccccc2c2c(N3CCOCC3)c3cc(Cl)ccc3nc21 | > 25000 | – | – | – | – | – | – | – |
| Cn1c2nc3ccccc3c-2c(NCCCN)c2cc(Cl)ccc21 | 68 | 761 | 195 | – | 401 | – | 4 | 4 |
| CN1CCCN(Cc2c3c4ccccc4nc-3n(C)c3ccc(Cl)cc23)CC1 | 3440 | – | – | – | – | – | – | – |
| Cn1c2nc3ccccc3c-2c(NCCc2c[nH]c3ccccc23)c2ccccc21 | 871 | – | – | – | – | – | – | – |

More lines, in order of falling IC50 [1], values ahead:

| IC50 [1] [nM] | IC50 [2] [nM] | IC50 [3] [nM] | K [7] [×10⁵ L/mol] | SMILES | IC50 [4] [nM] | Ratio IC50 [5] | Ratio IC50 [6] | Ratio IC50 [8] |
| --- | --- | --- | --- | --- | --- | --- | --- | --- |
| 18800 | – | – | – | Cn1c2ccccc2c2c(NCCc3c[nH]c4ccccc34)c3cc(Cl)ccc3nc21 | – | – | – | – |
| 810 | – | – | – | Cn1c2nc3ccccc3c-2c(Cl)c2cc(Br)ccc21 | – | – | – | – |
| 800 | 7380 | 4490 | 3.28 | Cn1c2ccccc2c2c(NCCCN)c3cc(Cl)ccc3nc21 | 9800 | – | – | – |
| 780 | – | – | – | CCN(CC)CCCC(C)Nc1c2c3ccccc3nc-2n(C)c2ccc(Cl)cc12 (configuration not stated) | – | – | – | – |
| 773 | 11200 | 8000 | – | CN1CCCN(c2c3cc(Cl)ccc3nc3c2c2ccccc2n3C)CC1 | > 25000 | – | – | – |
| 737 | 4540 | 1160 | – | CN1CCCN(c2c3c4ccccc4nc-3n(C)c3ccc(Br)cc23)CC1 | 7600 | – | – | – |
| 721 | – | – | – | CCN(CC)CCCC(C)Nc1c2c3ccccc3nc-2n(C)c2ccccc12 (configuration not stated) | – | – | – | – |
| 669 | 6090 | 5500 | – | Cn1c2ccccc2c2c(NCCCCN)c3cc(Cl)ccc3nc21 | 9010 | – | – | – |
| 578 | – | – | – | CCN(CC)CCCC(C)Nc1c2c3ccccc3nc-2n(C)c2ccc(Br)cc12 (configuration not stated) | – | – | – | – |
| 447 | – | – | – | Cn1c2nc3ccccc3c-2c(NCCc2c[nH]c3ccccc23)c2cc(Cl)ccc21 | – | – | – | – |
| 132 | 674 | 657 | – | COc1ccc2c(c1)c(NCCCCN)c1c3ccccc3nc-1n2C | 1620 | – | – | – |
| 106 | 7390 | 1750 | – | CN1CCCN(c2c3c4ccccc4nc-3n(C)c3ccc(Cl)cc23)CC1 | 6410 | – | 4 | 4 |
| 100 | 911 | 669 | – | Cn1c2nc3ccccc3c-2c(NCCCCN)c2ccccc21 | 936 | – | – | – |
| 91 | 579 | 209 | – | Cn1c2nc3ccccc3c-2c(NCCCCN)c2cc(Br)ccc21 | 742 | 3 | 3 | – |
